Test results reported in ChEMBL document CHEMBL1212767, “In vitro and in vivo activities of 1-hydroxy-2-alkyl-4(1H)quinolone derivatives against Toxoplasma gondii” (Antimicrob Agents Chemother, 2010).
Active and inactive are the calls of the source. No cut-off for these calls is given here.

Tests used:
Toxoplasma gondii [1] = assay: Antimicrobial activity against Toxoplasma gondii type 1 RH strain infected in human foreskin fibroblasts monolayer assessed as inhibition of parasite replication after 24 hrs by phase-contrast microscopy; type: functional, organism-based
Toxoplasma gondii [2] = assay: Antimicrobial activity against GFP-expressing Toxoplasma gondii type 1 RH strain ip infected in NMRI mouse assessed as decrease in infected peritoneal cells in peritoneal cavity lavage at 32 mg/kg, ip administered 3 days postinfection for 5 days; type: functional, organism-based; parameters: dose 32 mg/kg
Summary of the method: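 Female NMRI mice infected i.p. with GFP-expressing RH tachyzoites. From day 3 post-infection, drug was given i.p. at 32 mg/kg/day for 5 days. Vehicle was ethanol-DMSO (1:1), sonicated at 70°C, then diluted with an equal volume of PBS. Vehicle-treated mice served as controls. On day 8, peritoneal lavage cells were fixed in 3.7% formaldehyde, and the percentage of GFP-infected cells was measured by flow cytometry. Data pooled from three experiments.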

Toxoplasma gondii [3] = assay: Antimicrobial activity against GFP-expressing Toxoplasma gondii type 1 RH strain ip infected in NMRI mouse assessed as decrease in parasite DNA level in liver at 32 mg/kg, ip administered 3 days postinfection for 5 days by quantitative PCR analysis; type: functional, organism-based; parameters: dose 32 mg/kg
Summary of the method: (§1)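 Same i.p.-infected NMRI model and dosing regimen; liver and lung collected on day 8. Parasite DNA was quantified by qPCR targeting the T. gondii cryptic gene, using 250 ng total DNA, 2 mM MgCl2, 1 μM each primer and 0.2 μM each hybridization probe. Cycling: 50 cycles of 95°C, 52°C and 72°C. Standard curve of 250 to 2.5 pg parasite DNA run each time; crossing points by second-derivative method.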

Toxoplasma gondii [4] = assay: (§2) Antimicrobial activity against Toxoplasma gondii type 2 ME49 strain orally infected in ip dosed IRF-8 deficient mouse brain assessed as decrease in inflammatory foci administered for 5 days after 3 days post 28 day 400 mg/dl sulfadiazine dosing by quantitative PCR analysis; type: functional, organism-based
Summary of the method: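 Same ME49 chronic model: sulfadiazine 400 mg/dl for 28 days, then daily drug for 5 days starting 3 days after withdrawal, four mice per group, repeated three times. Brain inflammatory foci were graded as mean inflammatory scores using a previously described scoring method.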

Toxoplasma gondii [5] = assay: Antimicrobial activity against GFP-expressing Toxoplasma gondii type 1 RH strain ip infected in NMRI mouse assessed as decrease in parasite DNA level in lungs at 32 mg/kg, ip administered 3 days postinfection for 5 days by quantitative PCR analysis; type: functional, organism-based; parameters: dose 32 mg/kg; summary of the method: as §1
Toxoplasma gondii [6] = assay: as §2, with “Toxoplasma DNA level measured per 250 ng total DNA” for “inflammatory foci”, “analysis (Rbv = 134 +/- 226.1 pg DNA)” for “analysis”; type: functional
Summary of the method: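 Chronic model: mice infected with ME49; sulfadiazine 400 mg/dl given from day 2 for 28 days to allow cyst formation. Three days after withdrawal, mice received drug daily for 5 days, in groups of four, repeated three times. On day 39, brain parasite load was measured by qPCR as pg T. gondii DNA per 250 ng total DNA.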

Toxoplasma gondii [7] = assay: Antimicrobial activity against Toxoplasma gondii type 1 RH strain infected in human foreskin fibroblasts monolayer assessed as inhibition of parasite replication at 1 uM after 24 hrs by phase-contrast microscopy; type: functional
Summary of the method: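 Confluent human foreskin fibroblast monolayers infected with RH tachyzoites, then exposed to compound (top concentration 1 μM) or DMSO control for 24 h. Read-out was the average number of parasites per vacuole-type count, relative to control.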

Structure (SMILES)	IC50 (Toxoplasma gondii [1])	Activity (Toxoplasma gondii [2])	Activity (Toxoplasma gondii [3])	Activity (Toxoplasma gondii [4])	Activity (Toxoplasma gondii [5])	Activity (Toxoplasma gondii [6])	inhibition (Toxoplasma gondii [1])	inhibition at 1 µM (Toxoplasma gondii [7])
CCCCCCCCCCCCc1cc(=O)c2ccccc2n1O	4.2 nM	Active	Active					
CCCCCCCCCCCCc1c(C)c(=O)c2ccccc2n1O [COMPOUND A]	0.4 nM	Active	Active	Active				
CCCCCCCCCCCCc1c(C)n(O)c2ccccc2c1=O	0.8 nM	Active	Active	Active	Active	6.7 pg		
CCCCCCCCCCCCc1cc(=O)c2cc(OCCN(C)C)ccc2n1O							inactive	
O=C1C(O)=C([C@H]2CC[C@H](c3ccc(Cl)cc3)CC2)C(=O)c2ccccc21 [ATOVAQUONE]			Active	Active	Active	0.8 pg		
CCCCCCCCCCCCc1c(C)n(O)c2ccc(OCCN(C)C)cc2c1=O								38%
